From ChEMBL document CHEMBL1136516, “Synthesis, pharmacology and pharmacokinetics of 3-(4-aryl-piperazin-1-ylalkyl)-uracils as uroselective alpha1A-antagonists” (Bioorg Med Chem Lett, 2003)

Assays:
[1] = biological target: T1, Alpha-1D adrenergic receptor (Rattus norvegicus) (UniProt P23944); assay: Antagonist inhibition noradrenaline-stimulated contractions of rat aortic strings for Alpha-1D adrenergic receptor; assay type: functional
T1 sequence (whole entry): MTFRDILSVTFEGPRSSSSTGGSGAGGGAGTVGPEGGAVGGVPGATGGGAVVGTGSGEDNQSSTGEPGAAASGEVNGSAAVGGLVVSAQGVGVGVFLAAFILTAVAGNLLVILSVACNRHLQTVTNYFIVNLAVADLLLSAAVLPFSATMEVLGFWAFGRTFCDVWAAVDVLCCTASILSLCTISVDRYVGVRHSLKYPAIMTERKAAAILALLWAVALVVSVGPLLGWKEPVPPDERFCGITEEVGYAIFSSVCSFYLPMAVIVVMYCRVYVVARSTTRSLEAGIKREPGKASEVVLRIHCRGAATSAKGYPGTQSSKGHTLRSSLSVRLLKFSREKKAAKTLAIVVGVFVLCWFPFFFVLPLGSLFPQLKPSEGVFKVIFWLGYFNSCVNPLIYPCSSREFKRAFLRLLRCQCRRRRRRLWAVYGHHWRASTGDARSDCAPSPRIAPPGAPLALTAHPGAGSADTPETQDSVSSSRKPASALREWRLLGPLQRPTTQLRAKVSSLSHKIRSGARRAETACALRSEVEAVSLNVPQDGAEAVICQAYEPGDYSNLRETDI

[2] = biological target: Alpha adrenergic receptor (1a and 1d) (Homo sapiens) (UniProt P35348+P25100); assay: Ratio of binding affinities for human cloned alpha1D- adrenoceptor to that of human cloned alpha1A- adrenoceptor (alpha-1D/alpha-1A); assay type: protein assay
Method in brief: (§1)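 Ratio of α1B (or α1D) to α1A binding affinity, calculated from pKi values for [3H]-prazosin displacement at cloned human subtypes expressed in CHO-K1 membranes or whole cells.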

[3] = system: Alpha-1D/alpha-1A adrenergic receptors (rat/rabbit); assay: Ratio of antagonistic activities against alpha-1D vs alpha-1A determined in rat aorta and rabbit bladder neck respectively
[4] = biological target: T2, Alpha-1B adrenergic receptor (Homo sapiens, UniProt P35368); assay: Inhibition of [3H]prazosin binding to CHO-K1 whole cells expressing human cloned Alpha-1B adrenergic receptor; assay type: cell-based
T2 sequence (P35368 whole entry): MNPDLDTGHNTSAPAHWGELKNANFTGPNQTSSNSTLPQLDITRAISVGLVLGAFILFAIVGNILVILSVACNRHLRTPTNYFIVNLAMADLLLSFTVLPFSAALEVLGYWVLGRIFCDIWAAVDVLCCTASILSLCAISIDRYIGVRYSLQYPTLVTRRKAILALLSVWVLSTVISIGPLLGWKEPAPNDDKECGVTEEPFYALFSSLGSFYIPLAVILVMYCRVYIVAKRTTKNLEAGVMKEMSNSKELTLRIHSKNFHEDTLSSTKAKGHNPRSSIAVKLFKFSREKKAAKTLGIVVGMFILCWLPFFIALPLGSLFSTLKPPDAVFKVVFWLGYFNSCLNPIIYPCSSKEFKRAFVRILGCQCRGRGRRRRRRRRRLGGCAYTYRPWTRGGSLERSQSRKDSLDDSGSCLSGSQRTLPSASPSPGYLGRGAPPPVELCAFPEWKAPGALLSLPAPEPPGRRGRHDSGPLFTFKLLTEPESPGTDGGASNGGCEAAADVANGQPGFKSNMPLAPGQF

[5] = species on record: Canis familiaris; assay: In vitro relative rate of metabolism was determined in dog liver microsomes; assay type: ADME, Canis lupus familiaris
[6] = Oral bioavailability in dog; assay type: ADME, organism-based, Canis lupus familiaris; conditions: in vivo
Method in brief: (§2)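 Single dose of 0.3 mg/kg given to dogs both iv and po in a cross-over design, four dogs per compound, with the compound dosed as a salt. Terminal half-life, volume of distribution (calculated after iv dosing only), clearance and oral bioavailability were taken from these single-dose pharmacokinetic profiles.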

[7] = Oral bioavailability in dog (i.v. dosing); assay type: ADME, organism-based, Canis lupus familiaris; conditions: in vivo; method in brief: as §2
[8] = biological target: T3, Alpha-1A adrenergic receptor (Homo sapiens, UniProt P35348); assay: Inhibition of [3H]prazosin binding to CHO-K1 whole cells expressing human cloned Alpha-1A adrenergic receptor; assay type: cell-based
T3 sequence (P35348 whole entry): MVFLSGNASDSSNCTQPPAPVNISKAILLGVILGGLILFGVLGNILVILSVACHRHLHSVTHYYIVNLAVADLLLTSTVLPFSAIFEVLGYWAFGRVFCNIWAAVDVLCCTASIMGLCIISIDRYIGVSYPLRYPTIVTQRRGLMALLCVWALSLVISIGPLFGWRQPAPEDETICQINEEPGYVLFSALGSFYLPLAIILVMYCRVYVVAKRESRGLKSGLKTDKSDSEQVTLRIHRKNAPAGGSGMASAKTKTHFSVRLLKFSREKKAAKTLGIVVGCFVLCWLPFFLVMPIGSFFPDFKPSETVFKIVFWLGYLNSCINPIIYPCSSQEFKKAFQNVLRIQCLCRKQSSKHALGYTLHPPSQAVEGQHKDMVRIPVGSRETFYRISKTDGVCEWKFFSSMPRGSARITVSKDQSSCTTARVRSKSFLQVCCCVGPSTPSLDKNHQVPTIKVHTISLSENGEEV

[9] = biological target: T4, Alpha-1D adrenergic receptor (Homo sapiens, UniProt P25100); assay: Inhibition of [3H]prazosin binding to CHO-K1 whole cells expressing human cloned Alpha-1D adrenergic receptor; assay type: cell-based
T4 sequence (P25100 whole entry): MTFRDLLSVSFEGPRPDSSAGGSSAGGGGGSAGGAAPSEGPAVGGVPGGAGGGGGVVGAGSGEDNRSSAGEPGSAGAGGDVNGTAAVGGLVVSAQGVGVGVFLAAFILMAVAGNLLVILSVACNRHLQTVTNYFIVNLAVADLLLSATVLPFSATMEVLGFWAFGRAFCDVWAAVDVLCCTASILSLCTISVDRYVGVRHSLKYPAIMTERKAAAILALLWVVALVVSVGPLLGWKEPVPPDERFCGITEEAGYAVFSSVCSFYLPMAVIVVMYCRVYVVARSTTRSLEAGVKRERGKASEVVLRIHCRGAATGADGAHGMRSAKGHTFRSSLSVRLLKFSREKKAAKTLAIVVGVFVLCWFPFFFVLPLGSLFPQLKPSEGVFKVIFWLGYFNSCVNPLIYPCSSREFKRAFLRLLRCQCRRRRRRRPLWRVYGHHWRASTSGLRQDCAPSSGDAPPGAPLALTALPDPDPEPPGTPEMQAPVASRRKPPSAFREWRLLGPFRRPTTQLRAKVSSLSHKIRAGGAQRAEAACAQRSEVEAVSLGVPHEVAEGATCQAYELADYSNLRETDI

[10] = system: Alpha-1A adrenergic receptor (Oryctolagus cuniculus); assay: Antagonist inhibition of noradrenaline-stimulated contractions of rabbit bladderneck (RBN) for Alpha-1A adrenergic receptor
[11] = Volume of distribution by as 4 fold increase by iv administration in dogs; assay type: ADME, organism-based, Canis lupus familiaris; conditions: dog, in vivo; method in brief: as §2
[12] = Half life period by po administration in dog at a dose of 0.3 mg/kg; assay type: ADME, organism-based, Canis lupus familiaris; set-up: dose 0.3 mg/kg, route oral; conditions: in vivo; method in brief: as §2
[13] = biological target: Adrenergic receptors; alpha-1 A & B (Homo sapiens) (UniProt P35348+P35368); assay: Ratio of binding affinities for human cloned alpha1B- adrenoceptor to that of human cloned alpha1A- adrenoceptor (alpha-1B/alpha-1A); assay type: protein assay; method in brief: as §1
[14] = Half life period by iv administration in dog at a dose of 0.3 mg/kg; assay type: ADME, organism-based, Canis lupus familiaris; set-up: dose 0.3 mg/kg, route intravenous; conditions: in vivo; method in brief: as §2
[15] = Plasma clearance by iv administration in dog at a dose of 0.3 mg/kg; assay type: ADME, organism-based, Canis lupus familiaris; set-up: dose 0.3 mg/kg, route intravenous; method in brief: as §2

Structure (SMILES): C[C@]1(O)C(=O)N(CCCN2CCN(c3ccc(F)cc3OCC(F)(F)F)CC2)C(=O)N[C@H]1O
- pA2/pKB [1]: 6.6
- Ratio [2]: 33
- Ratio [3]: 79
- Ki [4]: 251 nM
- Relative rate metabolism [5]: 0
- bioavailability [6]: 111%
- bioavailability [7]: 100%
- Ki [8]: 5.01 nM
- Ki [9]: 126 nM
- pA2/pKB [10]: 8.5
- Vd [11]: 4 L/kg
- half-life [12]: 10 h
- Ratio [13]: 63
- half-life [14]: 11 h
- clearance [15]: 4.17 mL/min/kg

Structure (SMILES): Cc1n[nH]c(=O)n(CCCN2CCN(c3ccccc3OCC(F)(F)F)CC2)c1=O
- Ki [4]: 39.8 nM
- Ki [8]: 0.316 nM
- Ki [9]: 7.94 nM

Structure (SMILES): Cc1cc(=O)n(CCCN2CCN(c3ccc(F)cc3OCC(F)(F)F)CC2)c(=O)[nH]1
- Ki [4]: 158 nM
- Ki [8]: 1.58 nM
- Ki [9]: 50.1 nM

Structure (SMILES): O=c1[nH]c2ccccc2c(=O)n1CCCN1CCN(c2ccccc2OCC(F)(F)F)CC1
- pA2/pKB [1]: 8.4
- Ratio [2]: 32
- Ratio [3]: 4
- Ki [4]: 5.01 nM
- Ki [8]: 0.0631 nM
- Ki [9]: 2 nM
- pA2/pKB [10]: 9
- Ratio [13]: 79

Structure (SMILES): Cc1c[nH]c(=O)n(CCCN2CCN(c3ccccc3OCC(F)(F)F)CC2)c1=O
- Ki [4]: 31.6 nM
- Ki [8]: 0.251 nM
- Ki [9]: 12.6 nM

Structure (SMILES): CN(C)c1c[nH]c(=O)n(CCCN2CCN(c3ccc(F)cc3OCC(F)(F)F)CC2)c1=O
- Ki [4]: 200 nM
- Ki [9]: 100 nM

Structure (SMILES): Cc1c[nH]c(=O)n(CCN2CCN(c3ccc(F)cc3OCC(F)(F)F)CC2)c1=O
- Ki [4]: 15.8 nM
- Ki [8]: 0.501 nM
- Ki [9]: 2.51 nM

Structure (SMILES): Cc1c[nH]c(=O)n(CC(C)(C)CN2CCN(c3ccccc3OCC(F)(F)F)CC2)c1=O
- Ki [4]: 398 nM
- Ki [8]: 3.98 nM
- Ki [9]: 126 nM

Structure (SMILES): Cc1c[nH]c(=O)n(CCCN2CCN(c3ccc(F)cc3OCC(F)(F)F)CC2)c1=O
- bioavailability [6]: 78%
- bioavailability [7]: 100%
- Ki [9]: 63.1 nM
- Vd [11]: 0.93 L/kg
- half-life [12]: 2.8 h
- half-life [14]: 2.5 h
- clearance [15]: 4.33 mL/min/kg

Structure (SMILES): COc1c[nH]c(=O)n(CCCN2CCN(c3ccc(F)cc3OCC(F)(F)F)CC2)c1=O
- Ki [4]: 158 nM
- Ki [9]: 31.6 nM

Structure (SMILES): Cc1cn(CCCN2CCN(c3ccccc3OCC(F)(F)F)CC2)c(=O)[nH]c1=O
- Ki [4]: 100 nM
- Ki [8]: 2 nM
- Ki [9]: 20 nM
